{"data": "Published values collected from several papers", "observed": "cell growth or viability"}
{"SMILES": "CCN(CC)CCCCNc1ncc2cc(-c3cc(OC)cc(OC)c3)c(NC(=O)NC(C)(C)C)nc2n1", "cell line": "RT-4", "technique": "MTT", "time": "5 days", "IC50 [nM]": 5}
{"SMILES": "Cc1cc(C)cc(COc2cc3c(cc2OCc2cc(C)cc(C)c2)[C@H]2C[C@](O)(Cc4cn(Cc5ccc(NC(=O)/C=C/CN(C)C)cc5)nn4)C[C@H](C)N2CC3)c1", "cell line": "ASPC1", "technique": "MTT", "IC50 [nM]": 434}
{"SMILES": "Clc1ccc(COc2cncc(-c3cnn(C4CCNCC4)c3)c2)c(Cl)c1", "cell line": "HMC3", "technique": "imaging", "IC50 [nM]": 5180}
{"SMILES": "Cc1cc(C)cc(COc2cc3c(cc2OCc2cc(C)cc(C)c2)[C@H]2C[C@](O)(Cc4cn(Cc5ccc6ccccc6c5)nn4)C[C@H](C)N2CC3)c1", "cell line": "ASPC1", "technique": "MTT", "IC50 [nM]": 601}
{"SMILES": "O=C(Nc1ccc(Cl)cc1)c1ccc([N+](=O)[O-])o1", "cell line": "NHBE", "technique": "resazurin", "time": "96 h", "IC50 [nM]": 21400}
{"SMILES": "C=CC(=O)Nc1cc(Nc2nccc(-c3cn(C)c4ccccc34)n2)c(OC)cc1N(C)CCN(C)C", "cell line": "HCC827", "technique": "ATP luminescence", "time": "72 h", "IC50 [nM]": 2.6}
{"SMILES": "NCCCOc1cc(NC(=O)c2cc(Cl)cc(C(=O)Nc3cc(OCCCN)c4ccccc4n3)n2)nc2ccccc12", "cell line": "WI-38", "technique": "ATP luminescence", "time": "72 h", "IC50 [nM]": 600}
{"SMILES": "CCN1CCN(c2ccc(Nc3cc(N(C)C(=O)Nc4c(Cl)c(OC)cc(OC)c4Cl)ncn3)cc2)CC1", "cell line": "AN3-CA", "technique": "ATP luminescence", "time": "96 h", "IC50 [nM]": 39.9}
{"SMILES": "Cc1ccc2[nH]c(=O)c3cc(C(=O)NCCCN(C)Cc4ccccc4)sc3c2c1", "cell line": "HPAF-II", "technique": "MTT", "time": "24 h", "IC50 [nM]": 22400}
{"SMILES": "CC(C)C[C@H](NC(=O)[C@H](Cc1ccccc1)NC(=O)c1cnccn1)B(O)O", "cell line": "HEC-1-A", "technique": "ATP luminescence", "IC50 [nM]": 17}
{"SMILES": "Cc1nc(Nc2ncc(C(=O)Nc3c(C)cccc3Cl)s2)cc(N2CCN(CCO)CC2)n1", "cell line": "ASPC1", "technique": "MTT", "IC50 [nM]": 380}
{"SMILES": "COc1cc(Nc2nc(CN)cc3c(-c4ccccc4)n[nH]c23)cc(OC)c1OC", "cell line": "WI-38", "technique": "MTS", "time": "48 h", "IC50 [nM]": "> 10000"}
{"SMILES": "NCCOc1cc(C(=O)Nc2cc(OCCN3CCCC3)c3ccccc3n2)nc(C(=O)Nc2cc(OCCN3CCCC3)c3ccccc3n2)c1", "cell line": "WI-38", "technique": "ATP luminescence", "time": "72 h", "IC50 [nM]": 500}
{"SMILES": "C=CS(=O)(=O)Nc1ccc(CCn2cc(C[C@@]3(O)C[C@@H]4c5cc(OCc6cc(C)cc(C)c6)c(OCc6cc(C)cc(C)c6)cc5CCN4[C@@H](C)C3)nn2)cc1", "cell line": "ASPC1", "technique": "MTT", "IC50 [nM]": 1880}
{"SMILES": "O=c1c(O)c(-c2ccc(O)c(O)c2)oc2cc(O)cc(O)c12", "cell line": "RT-4", "technique": "ATP luminescence", "time": "72 h", "IC50 [nM]": 92400}
{"SMILES": "Cc1cc(C)cc(COc2cc3c(cc2OCc2cc(C)cc(C)c2)[C@H]2C[C@](O)(Cc4cn(CC5CCCCC5)nn4)C[C@H](C)N2CC3)c1", "cell line": "ASPC1", "technique": "MTT", "IC50 [nM]": 572}
{"SMILES": "O=C(Nc1cc(OCCN2CCCC2)c2ccccc2n1)c1cc(OCCN2CCCC2)cc(C(=O)Nc2cc(OCCN3CCCC3)c3ccccc3n2)n1", "cell line": "WI-38", "technique": "ATP luminescence", "time": "72 h", "IC50 [nM]": 2100}
{"SMILES": "Cc1cc(C)cc(COc2cc3c(cc2OCc2cc(C)cc(C)c2)[C@H]2C[C@](O)(Cc4cn(Cc5ccc(S(C)(=O)=O)cc5)nn4)C[C@H](C)N2CC3)c1", "cell line": "ASPC1", "technique": "MTT", "IC50 [nM]": 537}
{"SMILES": "COc1cc(Nc2nccc(-c3cnn4nc(OC)ccc34)n2)cc(C(F)(F)F)c1", "cell line": "ASPC1", "technique": "ATP luminescence", "IC50 [nM]": 980}
